Measured values taken from publication PMC3055939 (Chemical biology & drug design, 2011).

Tests used:
[1] = cited from earlier work
[2] = target: purified PSMA (GCP2) (Homo sapiens, UniProt Q04609); experiment: IC50 determinations for PSMA inhibition; format: biochemical
Method in brief: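 Purified PSMA (working stock 50 μg/mL) was diluted in 50 mM Tris, pH 7.4, 1% Triton X-100 to give 15–20% substrate conversion without inhibitor. […] Reactions were quenched with 2% TFA in methanol, buffered with K2HPO4, and centrifuged. Product was quantified by HPLC, and IC50 was calculated.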

Chain of purified PSMA (GCP2) (Q04609 whole entry): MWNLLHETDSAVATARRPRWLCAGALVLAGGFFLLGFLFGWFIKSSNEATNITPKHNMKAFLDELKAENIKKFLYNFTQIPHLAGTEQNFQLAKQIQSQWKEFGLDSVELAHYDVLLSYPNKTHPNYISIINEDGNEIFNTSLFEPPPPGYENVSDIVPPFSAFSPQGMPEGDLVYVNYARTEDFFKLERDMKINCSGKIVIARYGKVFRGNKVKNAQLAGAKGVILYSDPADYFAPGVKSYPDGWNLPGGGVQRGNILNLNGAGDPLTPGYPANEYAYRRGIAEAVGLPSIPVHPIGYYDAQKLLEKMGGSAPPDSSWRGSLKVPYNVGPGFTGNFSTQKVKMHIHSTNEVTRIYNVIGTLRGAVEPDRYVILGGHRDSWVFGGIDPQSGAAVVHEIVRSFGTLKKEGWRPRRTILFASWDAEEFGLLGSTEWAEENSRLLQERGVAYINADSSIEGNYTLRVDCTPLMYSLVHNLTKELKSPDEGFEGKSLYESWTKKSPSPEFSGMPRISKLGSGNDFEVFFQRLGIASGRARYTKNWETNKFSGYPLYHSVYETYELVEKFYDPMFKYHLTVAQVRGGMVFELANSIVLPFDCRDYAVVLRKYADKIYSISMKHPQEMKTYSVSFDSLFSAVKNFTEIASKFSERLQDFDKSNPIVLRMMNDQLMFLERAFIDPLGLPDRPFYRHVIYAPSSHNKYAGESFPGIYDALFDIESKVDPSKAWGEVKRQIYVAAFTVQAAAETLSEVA

IC50 [2] | SMILES | oral bioavailability [1]
– | O=C(O)CCC(CP(=O)(O)O)C(=O)O (centres unmarked) [2-PMPA] | poor oral bioavailability
> 100 µM | C=CS(=O)(=O)NC(CCC(=O)O)C(=O)O (centres unmarked) [2e, 2-Ethenesulfonylamino-pentanedioic acid] | –
